Test results published in ChEMBL document CHEMBL2177001, “Design, synthesis, and structure-activity relationships of novel pyrazolo[5,1-b]thiazole derivatives as potent and orally active corticotropin-releasing factor 1 receptor antagonists” (J Med Chem, 2012).

Tests used:
[1] = test system: Liver microsomes; test: Intrinsic clearance in human liver microsomes; format: ADME, Microsome
Outline: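 Metabolic depletion in pooled human liver microsomes (0.1 mg/mL protein), substrate 0.3 μmol/L, final DMSO 0.01%. Matrix: 100 mmol/L phosphate pH 7.4 with 0.1 mmol/L EDTA. Reaction started with an NADPH-generating system (β-NADP+, G6P, MgCl2, G6PDH) and run at 37 °C for 0 and 15 min. Quenched with acetonitrile/methanol plus internal standard; analysed by LC/MS/MS.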

[2] = AUC in Sprague-Dawley rat at 3 mg/kg, iv; format: ADME, organism-based; design: dose 3 mg/kg, route intravenous; details: plasma
Outline: (§1)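 Fasted male Sprague-Dawley rats, n = 3 per route. IV dose 3 mg/kg from a 3 mg/mL solution in 1% ethanol–0.1 mol/L HCl–glucose. PO dose 10 mg/kg from a 2 mg/mL solution in 5% ethanol–0.1 mol/L HCl–glucose. Jugular blood sampled at 0.083 (iv only), 0.25, 0.5, 1, 2, 4, 6 and 8 h. Plasma deproteinized with acetonitrile plus internal standard, quantified by LC/MS/MS. Mean ± SEM of three animals.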

[3] = Tmax in Sprague-Dawley rat at 10 mg/kg, po; format: ADME, organism-based; design: dose 10 mg/kg, route oral; details: in vivo; outline: as §1
[4] = Oral bioavailability in Sprague-Dawley rat at 10 mg/kg; format: ADME, organism-based; details: in vivo; outline: as §1
[5] = Plasma clearance in Sprague-Dawley rat at 3 mg/kg, iv; format: ADME, organism-based; design: dose 3 mg/kg, route intravenous; outline: as §1
[6] = Volume of distribution at steady state in Sprague-Dawley rat at 3 mg/kg, iv; format: ADME, organism-based; design: dose 3 mg/kg, route intravenous; details: in vivo, read-out: Vdss; outline: as §1
[7] = Cmax in Sprague-Dawley rat at 10 mg/kg, po; format: ADME, organism-based; design: dose 10 mg/kg, route oral; details: in vivo; outline: as §1
[8] = AUC in Sprague-Dawley rat at 10 mg/kg, po; format: ADME, organism-based; design: dose 10 mg/kg, route oral; details: plasma; outline: as §1
[9] = Half life in Sprague-Dawley rat at 3 mg/kg, iv; format: ADME, organism-based; design: dose 3 mg/kg, route intravenous; details: in vivo; outline: as §1

Structure (SMILES)	intrinsic clearance [1] [µL/min/mg]	other results
COCc1cc(OC)c(-c2csc3c(N(CC4CC4)C4CCOCC4)c(OC)nn23)c(OC)c1	180	–
COCCN(CC1CC1)c1c(OC)nn2c(-c3c(OC)cc(COC)cc3OC)csc12	960	–
COCc1cc(OC)c(-c2csc3c(N(CC(C)C)C4CCOCC4)c(OC)nn23)c(OC)c1	360	–
CCCCN(c1c(OC)nn2c(-c3c(OC)cc(COC)cc3OC)csc12)C1CCOCC1	200	–
CCCN(c1c(OC)nn2c(-c3c(OC)cc(COCC)cc3OC)csc12)C1CCOCC1	340	–
COCc1cc(OC)c(-c2csc3c(N(C(C)C)C4CCOCC4)c(OC)nn23)c(OC)c1	670	–
COCc1cc(OC)c(-c2csc3c(N(CC4CC4)CC4CCCOC4)c(OC)nn23)c(OC)c1 (configuration not stated)	550	–
COCc1cc(OC)c(-c2csc3c(N(CC4CC4)CC4CCCCO4)c(OC)nn23)c(OC)c1 (configuration not stated)	870	–
COCc1cc(OC)c(-c2csc3c(N(CC4CC4)CC4(F)CCOCC4)c(OC)nn23)c(OC)c1	550	–
COCc1cc(OC)c(-c2csc3c(N(CC4CC4)CC4CCOC4)c(OC)nn23)c(OC)c1 (configuration not stated)	530	–
CCCCN(c1c(OC)nn2c(-c3c(OC)cc(COCC)cc3OC)csc12)C1CCOCC1	220	AUC [2]: 1580 ng·h/mL; Tmax [3]: 0.5 h; bioavailability [4]: 23%; clearance [5]: 32.2 mL/min/kg; Vd [6]: 6.32 L/kg; Cmax [7]: 540 ng/mL; AUC [8]: 1240 ng·h/mL; half-life [9]: 5.2 h
COCc1cc(OC)c(-c2csc3c(N(CCC4CC4)C4CCOCC4)c(OC)nn23)c(OC)c1	180	–
CCN(c1c(OC)nn2c(-c3c(OC)cc(COC)cc3OC)csc12)C1CCOCC1	200	–
CCCN(c1c(OC)nn2c(-c3c(OC)cc(C#N)cc3OC)csc12)C1CCOCC1	150	–
COCc1cc(OC)c(-c2csc3c(N(CC4CCOCC4)CC4CC4)c(OC)nn23)c(OC)c1	460	–
COCc1cc(OC)c(-c2csc3c(N(CC4CC4)CC4CCCO4)c(OC)nn23)c(OC)c1 (configuration not stated)	1020	–
CCCCN(c1c(OC)nn2c(-c3c(OC)cc(C#N)cc3OC)csc12)C1CCOCC1	150	–
CCCN(c1c(OC)nn2c(-c3c(Cl)cc(COC)cc3OC)csc12)C1CCOCC1	370	–
CCCN(c1c(OC)nn2c(-c3c(OC)cc(COC)cc3OC)csc12)C1CCOCC1	220	–
